Laboratory results published in ChEMBL document CHEMBL5712908, “A genome-wide RNAi screen reveals essential therapeutic targets of breast cancer stem cells” (2019).
The source made the active and inactive calls. No cut-off for these calls is given here.

Key:
Breast cancer cell line [1] = assay: Antitumor activity against human CRCM404 negative breast cancer cells orthotopically xenografted in NSG mouse model of PDX assessed as reduction ALDHbr cells at 50 mg/kg, ip 5 out of 7 for 2 weeks by LSR2 cytometer analysis; assay type: functional, organism-based
How it was run: (§1)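 Chemo-naïve triple-negative PDX cells injected at 100,000 per fat pad, two fat pads per NSG mouse. At ~80 mm³ tumours, mice received i.p. 3 mg/kg daily for 14 days or 50 mg/kg 5 of 7 days for 2 weeks; placebo was DMSO/HPCD 10% (1:9). Five mice (10 tumours) per group. Tumour growth monitored; after 2 weeks tumours dissociated, mouse cells excluded via anti-H2Kd, ALDHbr measured by ALDEFLUOR flow cytometry and normalised to vehicle.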

SUM-159-PT [2] = assay: Synergistic apoptosis in human SUM159 cell expressing ALDH at 500 nM incubated for 72 hrs in presence of salinomycin by ALDEFLUOR/YO-PRO-3/ Hoechst 33342 staining based high content imaging microscopic analysis; assay type: functional
How it was run: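 SUM159 cells seeded at 3,000 cells/well in collagen-coated 96-well plates. Drug added at 6, 24 and 48 h post-seeding. Cisplatin served as positive control and 0.1% v/v DMSO as vehicle control. At 72 h post-seeding, cells were stained with ALDEFLUOR, YO-PRO-3 (1/4,000) and Hoechst 33342 (10 μg/ml) in ALDEFLUOR buffer for 30 min at 37°C, then imaged on ice by high-content microscopy, 9 fields/well. DEAB set the ALDHbr gate. YO-PRO-3⁺ fraction per subpopulation was gated against untreated cells.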

Breast cancer cell line [3] = assay: Synergistic antitumor activity against human CRCM434 negative breast cancer cells orthotopically xenografted in NSG mouse model of PDX assessed as reduction ALDHbr cells at 50 mg/kg, ip 5 out of 7 for 2 weeks cotreated with salinomycin by LSR2 cytometer analysis; assay type: functional
Breast cancer cell line [4] = assay: Synergistic apoptosis activity in patient-derived breast cancer cells orthotopically xenografted in NSG mouse model of PDX assessed as increase in cleaved caspase-3 at 50 mg/kg, ip 5 out of 7 for 2 weeks cotreated with salinomycin by Immunostaining analysis; assay type: functional, organism-based; conditions: Homo sapiens
How it was run: (§2)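 Paraffin sections of treated PDX tumours deparaffinised and subjected to antigen retrieval in citrate buffer pH 6. Peroxidase staining with ready-to-use Ki67 or cleaved caspase-3 antibody, DAB substrate, haematoxylin counterstain. Proportion of positive cells quantified; n = 3; t-test.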

Breast cancer cell line [5] = assay: Antitumor activity against human CRCM404 negative breast cancer cells orthotopically xenografted in NSG mouse model of PDX assessed as reduction in tumor volume at 50 mg/kg, ip 5 out of 7 for 2 weeks; assay type: functional, organism-based; how it was run: as §1
SUM-159-PT [6] = assay: Synergistic anticancer activity against human SUM159 cells assessed as decrease in secondary tumor sphere formation at 62 nM incubated for 72 hrs in presence of salinomycin by Extreme limiting dilution analysis; assay type: functional
How it was run: (§3)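 72 h adherent pretreatment (Sal/JQ1 62 nM/62 nM; docetaxel added at 2 nM where used), then single cells plated in ultra-low attachment 96-well plates in serum-free mammary epithelium basal medium at 25/10/5/3/2/1 cells/well (18–36 wells/condition). Wells with ≥1 sphere after 10 days scored positive; sphere-forming frequency by ELDA. Secondary spheres from dissociated primary spheres. n = 4; pairwise chi-square.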

Breast cancer cell line [7] = assay: Synergistic apoptosis activity in patient-derived breast cancer cells orthotopically xenografted in NSG mouse model of PDX assessed as increase in cleaved caspase-3 at 50 mg/kg, ip 5 out of 7 for 2 weeks by Immunostaining analysis; assay type: functional, organism-based; conditions: Homo sapiens; how it was run: as §2
Breast cancer cell line [8] = assay: Synergistic antitumor activity against human reimplanted CRCM494 negative breast cancer cells orthotopically xenografted in NSG mouse model of PDX assessed as reduction tumor volume at 50 mg/kg, ip 5 out of 7 for 2 weeks cotreated with salinomycin by limiting dilation analysis; assay type: functional, organism-based
Breast cancer cell line [9] = assay: Synergistic antitumor activity against human CRCM404 negative breast cancer cells orthotopically xenografted in NSG mouse model of PDX assessed as reduction ALDHbr cells at 50 mg/kg, ip 5 out of 7 for 2 weeks cotreated with salinomycin by LSR2 cytometer analysis; assay type: functional
Breast cancer cell line [10] = assay: Synergistic antitumor activity against human CRCM494 negative breast cancer cells orthotopically xenografted in NSG mouse model of PDX assessed as reduction ALDHbr cells at 50 mg/kg, ip 5 out of 7 for 2 weeks cotreated with salinomycin by LSR2 cytometer analysis; assay type: functional
SUM149PT = assay: Synergistic anticancer activity against human SUM149 cells assessed as decrease in docetaxel induced primary tumor sphere formation at 62 nM incubated for 72 hrs in presence of salinomycin by Extreme limiting dilution analysis; assay type: functional, cell-based; how it was run: as §3
Breast cancer cell line [11] = assay: Antitumor activity against human reimplanted CRCM494 negative breast cancer cells orthotopically xenografted in NSG mouse model of PDX assessed as reduction tumor volume at 50 mg/kg, ip 5 out of 7 for 2 weeks by limiting dilation analysis; assay type: functional, organism-based
How it was run: (§4)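 After 2 weeks of i.p. treatment (3 mg/kg daily or 50 mg/kg 5 of 7 days), dissociated PDX tumour cells reimplanted into secondary NSG mice at 50, 500 or 5,000 cells. A mouse counted as tumour-bearing once a tumour reached 10 mm. bCSC frequency per 10,000 cells estimated by ELDA; pairwise chi-square test.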

Breast cancer cell line [12] = assay: Synergistic antitumor activity against human reimplanted CRCM404 negative breast cancer cells orthotopically xenografted in NSG mouse model of PDX assessed as reduction tumor volume at 50 mg/kg, ip 5 out of 7 for 2 weeks cotreated with salinomycin by limiting dilation analysis; assay type: functional, organism-based
Breast cancer cell line [13] = assay: Antitumor activity against human reimplanted CRCM404 negative breast cancer cells orthotopically xenografted in NSG mouse model of PDX assessed as reduction tumor volume at 50 mg/kg, ip 5 out of 7 for 2 weeks by limiting dilation analysis; assay type: functional, organism-based; how it was run: as §4
SUM-159-PT [14] = assay: Synergistic anticancer activity against human SUM159 cells assessed as decrease in docetaxel induced primary tumor sphere formation at 62 nM incubated for 72 hrs in presence of salinomycin by Extreme limiting dilution analysis; assay type: functional, cell-based; how it was run: as §3
Breast cancer cell line [15] = assay: Synergistic antitumor activity against human CRCM404 negative breast cancer cells xenografted in NSG mouse model of PDX assessed as reduction metastasis formation in liver at 50 mg/kg, ip 5 out of 7 for 2 weeks cotreated with salinomycin; assay type: functional, organism-based
How it was run: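 Luciferase-expressing PDX cells sorted H2Kd⁻ and viable, 100,000 in 100 μl PBS injected in NSG tail vein. From the next day, salinomycin 3 mg/kg i.p. daily and/or JQ1 50 mg/kg i.p. 5 of 7 days for 2 weeks. Lungs and liver imaged by bioluminescence after i.p. luciferin 30 mg/kg; normalised photon flux; 10 mice/group; Wilcoxon test.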

Breast cancer cell line [16] = assay: Synergistic antitumor activity against human reimplanted CRCM434 negative breast cancer cells orthotopically xenografted in NSG mouse model of PDX assessed as reduction tumor volume at 50 mg/kg, ip 5 out of 7 for 2 weeks cotreated with salinomycin by limiting dilation analysis; assay type: functional, organism-based
Breast cancer cell line [17] = assay: Antitumor activity against patient-derived breast cancer cells orthotopically xenografted in NSG mouse model of PDX assessed as reduction in Ki67 cells at 50 mg/kg, ip 5 out of 7 for 2 weeks by Immunostaining analysis; assay type: functional, organism-based; conditions: Homo sapiens
How it was run: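 Paraffin sections of PDX tumours from 2-week-treated mice. Citrate pH 6 antigen retrieval, then Ki67 immunoperoxidase staining with DAB and haematoxylin counterstain. Proportion of Ki67+ cells quantified; n = 3; t-test.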

Cc1sc2c(c1C)C(c1ccc(Cl)cc1)=N[C@@H](CC(=O)OC(C)(C)C)c1nnc(C)n1-2
Activity (Breast cancer cell line [1]): Active | Activity (SUM-159-PT [2]): Active | fold change (FC) (Breast cancer cell line [3]): 2 | Activity (Breast cancer cell line [4]): inactive | Activity (Breast cancer cell line [5]): Active | fold change (FC) (SUM-159-PT [6]): 5.4 | Activity (Breast cancer cell line [7]): inactive | Activity (Breast cancer cell line [8]): Active | fold change (FC) (Breast cancer cell line [9]): 2 | fold change (FC) (Breast cancer cell line [10]): 2 | Activity (SUM149PT): Active | Activity (Breast cancer cell line [11]): Active | Activity (Breast cancer cell line [12]): Active | Activity (Breast cancer cell line [13]): Active | Activity (SUM-159-PT [14]): Active | Activity (Breast cancer cell line [15]): Active | Activity (Breast cancer cell line [16]): Active | Activity (Breast cancer cell line [17]): Active
